According to ChEMBL document CHEMBL1135629, “The effect of exchanging various substituents at the 2-position of 2-methoxyestradiol on cytotoxicity in human cancer cell cultures and inhibition of tubulin polymerization” (J Med Chem, 2002):

Legend:
Homo sapiens [1] = species: Homo sapiens; experiment: Cytotoxicity against the cancer cell lines breast MDA-MB-435; type: functional
How it was run: (§1)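 Human tumor cell line panel (about 55 lines) exposed to compound across 10^-4 to 10^-8 M. GI50 is the concentration giving 50% growth inhibition; values outside the range are set to the range limits.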

Homo sapiens [2] = species: Homo sapiens; experiment: Cytotoxicity against the cancer cell lines CNS SF-539; type: functional; how it was run: as §1
Homo sapiens [3] = species: Homo sapiens; experiment: Cytotoxicity against the cancer cell lines lung HOP-62; type: functional; how it was run: as §1
Tubulin = Tubulin (Bos taurus, UniProt Q6B856+Q862L2+Q862F3); experiment: Inhibition of tubulin polymerization measured at 12 uM tubulin concentration.; type: protein assay
How it was run: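 Bovine brain tubulin, electrophoretically homogeneous, at 1.2 mg/mL (12 μM), preincubated at 26 °C with varying compound concentrations (up to 40 μM), then chilled on ice before GTP was added. Polymerization at 26 °C followed by turbidity at 350 nm, with extent read at 20 min. IC50 determined graphically from at least two independent assays.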

Homo sapiens [4] = species: Homo sapiens; experiment: Cytotoxicity against the cancer cell lines ovarian OVCAR-3; type: functional; how it was run: as §1
Homo sapiens [5] = species: Homo sapiens; experiment: Cytotoxicity against the cancer cell lines prostate DU-145; type: functional; how it was run: as §1
Homo sapiens [6] = species: Homo sapiens; experiment: Cytotoxicity against the cancer cell lines colon HCT116; type: functional; how it was run: as §1
Homo sapiens [7] = species: Homo sapiens; experiment: Cytotoxicity against the cancer cell lines melanoma UACC-62; type: functional; how it was run: as §1
Homo sapiens [8] = species: Homo sapiens; experiment: Cytotoxicity against the cancer cell lines renal SN12C; type: functional; how it was run: as §1

SMILES | IC50 (Tubulin) [µM] | GI50 (Homo sapiens [1]) [µM] | GI50 (Homo sapiens [2]) [µM] | GI50 (Homo sapiens [3]) [µM] | GI50 (Homo sapiens [4]) [µM] | GI50 (Homo sapiens [5]) [µM] | GI50 (Homo sapiens [6]) [µM] | GI50 (Homo sapiens [7]) [µM] | GI50 (Homo sapiens [8]) [µM]
C[C@]12CC[C@@H]3c4cc(C#Cc5ccccc5)c(O)cc4CC[C@H]3[C@@H]1CC[C@@H]2O | > 40 | 16 | 16 | 14 | 14 | 16 | 14 | 12 | 11
CN(C)CC/N=C/c1cc2c(cc1O)CC[C@@H]1[C@@H]2CC[C@]2(C)[C@@H](O)CC[C@@H]12 | > 40 | 19 | 22 | 19 | 21 | 22 | 15 | 17 | 22
C[C@]12CC[C@@H]3c4cc(/C=C/CO)c(O)cc4CC[C@H]3[C@@H]1CC[C@@H]2O | 6.3 | 0.052 | 0.25 | 5.5 | 5.3 | 0.9 | 0.47 | 0.47 | 6.2
COc1cc(/C=C/c2cc3c(cc2O)CC[C@@H]2[C@@H]3CC[C@]3(C)[C@@H](O)CC[C@@H]23)cc(OC)c1OC | > 40 | 4.4 | 2 | 3.6 | 3.2 | 2.8 | 3.2 | 2.7 | 2.4
COc1cc2c(cc1O)CC[C@@H]1[C@@H]2CC[C@]2(C)[C@@H](O)CC[C@@H]12 [2-METHOXYESTRADIOL] | 4.7 | 0.08 | 0.32 | 0.7 | 0.21 | 1.8 | 0.47 | 0.36 | 0.95

Now from value to compound, other results behind:

IC50 (Tubulin) [µM] | SMILES | GI50 (Homo sapiens [1]) [µM] | GI50 (Homo sapiens [2]) [µM] | GI50 (Homo sapiens [3]) [µM] | GI50 (Homo sapiens [4]) [µM] | GI50 (Homo sapiens [5]) [µM] | GI50 (Homo sapiens [6]) [µM] | GI50 (Homo sapiens [7]) [µM] | GI50 (Homo sapiens [8]) [µM]
4.9 | CC#Cc1cc2c(cc1O)CC[C@@H]1[C@@H]2CC[C@]2(C)[C@@H](O)CC[C@@H]12 | 0.13 | 0.95 | 1.7 | 0.34 | 3.6 | 0.48 | 0.5 | 6.9
> 40 | C[C@]12CC[C@@H]3c4cc(C#N)c(O)cc4CC[C@H]3[C@@H]1CC[C@@H]2O | > 100 | > 100 | 56 | > 100 | 34 | > 100 | 6.1 | 48
9.6 | C[C@]12CC[C@@H]3c4cc(OCCO)c(O)cc4CC[C@H]3[C@@H]1CC[C@@H]2O | 16 | 11 | 18 | 8.7 | 16 | 15 | 13 | 19
13 | C#Cc1cc2c(cc1O)CC[C@@H]1[C@@H]2CC[C@]2(C)[C@@H](O)CC[C@@H]12 | 2.2 | 2.3 | 6.2 | 3.8 | 10 | 3.9 | 4.8 | 6.4
> 40 | C[C@]12CC[C@@H]3c4cc(/C=N/CCO)c(O)cc4CC[C@H]3[C@@H]1CC[C@@H]2O | 17 | 13 | 23 | 19 | 20 | 11 | 16 | 18
